# Compounds with a hit are over-represented: about 3.9% of the library has one in this group of screens.
# HSF1 activator: HSF-1 activators, primary screen, NIH3T3-HGL cells, MG132 stress, luminescence, single point | actives 1.7% (n = 300,000) | NIH3T3-HGL HSF-1 luciferase reporter, 8 h; 100% = twice DMSO control signal | activation, % at 9 µM;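 active means mean replicate activation of at least 50% with a set share of replicates each reaching 50%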
# HSF1 inh: HSF1 inhibitors in luciferase reporter cells, primary screen, cell-based, NIH3T3, luminescence; NIH3T3-HGL HSE-luciferase, MG132-induced, luminescence 8 h; stronger effect = lower value; activity change, negative = inhibition, % at 7.5 µM (by protocol); actives 0.77% (n = 300,000);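 active means more than half of replicate wells show activity change below -50%, luminescence cut by over half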;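 further: luciferase reports HSF-1 transcriptional activity via heat shock element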
# core dimer inh: inhibitors of HCV core protein dimerization, primary screen, biochemical, TR-FRET, high-throughput; TR-FRET GST/Flag-core106 dimerization, 1536-well; inhibition, % at 5 µM; actives 0.33% (n = 300,000); AID 1899, 2009;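 active means inhibition above the mean of all tested compounds plus 3 SD, set per screening campaign, cut at about 45% in these data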
#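 System: GST/Flag-tagged HCV core106 proteins. Incubation: compound-protein-antibody incubation 4 h at 22.5 °C. Technique: HTRF with 340 nm excitation, 617/671 nm emission. Medium: KF-containing HEPES buffer, pH 7.45, DTT, CHAPS, BSA. Read-out: inhibition (%) from 671 over 617 nm ratio. Also added: Eu(K)-anti-GST 90 ng/mL plus XL665-anti-Flag 1 µg/mL.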
# HCV NS3 hel inh: inhibitors of HCV NS3 helicase, primary screen, biochemical, Cy5 molecular beacon fluorescence; Hepatitis C virus NS3 helicase; NS3 helicase DNA unwinding; inhibition, % at 10.9 µM; actives 0.56% (n = 290,000); AID 1800, 2009;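 active means inhibition above the mean of all tested compounds plus 3 SD, set per campaign, cut at about 35% in these data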
#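 Control set: DMSO versus 110 µM thioflavine S; Material: NS3 helicase fragment of HCV; Measured by: Cy5 fluorescence at 0 and 60 min, beacon hairpin quenching; Read-out basis: percent inhibition from t60/t0 fluorescence ratio; Times: reaction time 60 min, 25 °C; Repeats: single replicate; Compound dosing: single dose, 10.9 µM nominal final, DMSO 0.8% final.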
# FID counter: compounds displacing fluorescent DNA intercalator, primary screen, artefact control for HCV NS3 helicase inhibitor project, biochemical, FID fluorescence | actives 0.17% (n = 290,000) | inhibition, % at 7.9 µM | DNA fluorescent intercalator displacement | AID 1845, 2009; in the data active means inhibition above about 37%;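 further: higher means more ethidium bromide displaced from hairpin DNA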
# HSP90 refold inh: HSP90 inhibitors, primary screen, cell lysate, luminescence. Rabbit reticulocyte lysate, luciferase refolding luminescence, 3 h. inhibition, % at 5.6 µM. actives 0.91% (n = 290,000). AID 1789, 2009;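 active means inhibition above the screen-wide mean plus 3 SD, computed separately per campaign, cut at about 16% in these data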;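 further: inhibitors lower the luminescence because luciferase stays unfolded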
# Hits are given with their value; – = inactive; · = no result given.
SMILES,HSF1 activator,HSF1 inh,core dimer inh,HCV NS3 hel inh,FID counter,HSP90 refold inh
CCOC(=O)C1=NN(C(=O)COc2ccccc2)C(O)(c2ccc(Br)cc2)C1 (centres undefined),290,–,–,–,–,–
CN(C)CCCn1c(-c2ccccc2)nc(=S)c2c1CCCC2,–,–,–,–,–,–
Cn1c(C(=O)NCc2ccc3c(c2)OCO3)cc2sccc21,–,–,–,–,–,–
COc1cc(OC)cc(C(=O)NCC(=O)OCc2nc3ccccc3s2)c1,–,–,–,–,–,–
COC(=O)CCCC1=CC2=CC(=O)C(C)(OC(=O)C3CCCC3)C(=O)C2=CO1 (centres undefined),–,–,64,·,·,·
Cc1cc(-c2csc(Nc3ccccn3)n2)ccc1F,80,–,–,–,–,–
CCOc1ccc(N=Nc2c(=O)[nH]n3c(=O)cc(C)[nH]c23)cc1,–,–,–,–,–,–
Cc1ccc(NC(=O)c2ccccc2N(C)S(=O)(=O)c2ccccc2)c(C)c1,65,–,–,–,–,–
COc1ccc(CNC(=O)OCCN2CCN(S(=O)(=O)c3ccc(C)cc3)CCC2=O)cc1,–,-68,–,–,–,–
Cc1cccc(C)c1NC(=O)CN(C)C(=O)c1cccc(S(=O)(=O)N2CCN(c3ccc(F)cc3)CC2)c1,–,–,–,·,·,·
Cc1nc(-c2ccc(NC(=O)c3ccc(Br)o3)cc2)cs1,53,–,–,–,–,–
CCOC(=O)c1c(C)[nH]c(C(=O)OCC(=O)Nc2cc(Cl)ccc2OC)c1C,53,–,–,–,–,–
Cc1ccccc1-c1nnc(CS(=O)(=O)c2ccccc2)o1,127,–,–,–,–,–
O=C(N/N=C/c1ccc[nH]1)c1ccc(COc2cccc3cccnc23)cc1,–,-69,–,–,–,–
Cc1ccc(-c2cc(C(F)F)n3ncc(C(=O)Nc4c(C)nn(Cc5ccccc5Cl)c4C)c3n2)cc1,–,–,46.3,–,–,–
Cc1ccc(NC(=S)N2CCCC2)cc1C,·,·,·,–,–,–
O=C1C(Cc2ccccc2)Nc2ncnc(N3CCc4ccccc4C3)c2N1Cc1ccc(Cl)cc1 (centres undefined),–,–,–,·,·,·
CCc1cccc(OCC(O)Cn2c(N3CCCCC3)nc3c2c(=O)[nH]c(=O)n3C)c1 (centres undefined),–,–,–,–,–,–
O=S(=O)(Nc1ccccc1O)c1cccc2cccnc12,78,–,–,–,–,–
O=C(Cc1ccccc1F)Nc1ccc(S(=O)(=O)N2CCCCC2)cc1,–,-65,–,–,–,–
COc1ccc(N(CC(=O)NCCC2=CCCCC2)S(=O)(=O)c2ccccc2)cc1,97,–,–,–,–,–
O=C([C@@H]1CC=C[C@@H]2CCN(C3CCCCC3)C(=O)[C@@H]21)N1CCN(c2ccccc2)CC1,–,–,–,·,·,·
CCOC(=O)c1sc(NC(=O)CCN2CCCCCC2)c(C(=O)OCC)c1C,193,–,–,–,–,–
Fc1cccc(NC(=S)NC2CCCCCCC2)c1,·,·,·,–,–,–
Cc1ccccc1CS(=O)(=O)c1nnc([C@H](CC(C)C)NC(=O)OC(C)(C)C)o1,107,–,–,–,–,–
SMILES,HSF1 activator,HSF1 inh,core dimer inh,HCV NS3 hel inh,FID counter,HSP90 refold inh
O=C1c2ccccc2C(=O)N1CCCCN(C(=O)c1cc([N+](=O)[O-])cc([N+](=O)[O-])c1)c1ccc(Cl)cc1,–,–,–,–,–,–
Cc1cccc(C)c1NC(=O)c1cccc2c1C(=O)N(C1CCCCC1)C2,–,–,–,–,–,–
CSCCC(NC(=O)CCC(=O)OCC(=O)[C@@]1(O)CCC2[C@@H]3CCC4=CC(=O)C=C[C@]4(C)C3[C@@H](O)C[C@@]21C)C(=O)O (some centres undefined),–,-52,–,–,–,–
CCC(C)NCCOc1cc(C)cc(C)c1C (centres undefined),–,–,–,–,–,–
O=C(NCc1ccccc1)c1cc2ccc(O)cc2oc1=O,–,–,–,–,–,–
CCN1C(=O)CC(c2ccco2)Sc2ccccc21 (centres undefined),–,–,–,–,–,–
CN(C)CCNC(=O)c1ccc(Sc2ccc(Br)cc2)c([N+](=O)[O-])c1,–,–,–,–,39,–
CCCc1cc(=O)oc2c3c(cc(OCC(=O)N[C@@H](C)C(=O)O)c12)OC(C)(C)CC3,67,–,–,–,–,–
COc1cc(C(=O)NCCC(c2ccccc2)c2ccccc2)cc(OC)c1OC,–,–,–,–,–,–
O=C(CN1C(=O)C2C3C=CC(C3)C2C1=O)NCc1ccc2c(c1)OCO2 (centres undefined),–,–,–,–,–,–
Cn1cnc([N+](=O)[O-])c1Sc1nc2ccccc2[nH]1,–,–,–,–,–,–
Cc1cc(N2CCCC2)c(F)cc1/C=C\[N+](=O)[O-],207.1,–,·,–,–,–
COc1cccc(C(=O)NC(c2ccccc2)C2CCCC2)c1 (centres undefined),69,–,–,–,–,–
C/C(O)=c1/ccc2cccc3nc(C)nc1c23,–,–,–,–,–,–
CN(NC1OC(=O)c2ccccc21)c1ncc(Cl)cc1C(F)(F)F (centres undefined),66,–,–,–,–,–
CN1CCN(C(=O)C2=C[C@@H](c3ccccc3)C[C@@H](OCc3ccc(CO)cc3)O2)CC1,–,–,–,–,–,–
CCCCn1c(N)c(N(CC(C)C)C(=O)CCNC(=O)c2ccccc2Cl)c(=O)[nH]c1=O,–,–,–,·,·,·
COc1cc(NC(=O)C2=C(N3CCOCC3)/C(=C\c3ccc(Br)cc3)CC2)cc(OC)c1OC,97,–,–,–,–,–
O=C(NCC1CCCO1)C1c2ccccc2C(=O)N1Cc1ccc2c(c1)OCO2 (centres undefined),–,–,–,–,–,–
O=C(c1ccc(Br)cc1)N1CCN(c2ncccn2)CC1,–,–,–,·,·,·
CC(C)C/C=C1\CCc2c([nH]c3ccccc23)C1=O,59,–,–,–,–,–
O=C(Nc1ncccn1)c1cc([N+](=O)[O-])cc([N+](=O)[O-])c1,–,–,–,–,–,–
CC(=C/c1ccccc1)/C=N/NC(=O)c1ccccn1,–,–,–,–,–,17
COc1ccc(S(=O)(=O)Nc2cc3c4c(oc3c3ccccc23)CC(C)(C)CC4=O)cc1,–,–,–,–,–,–
NC(=O)N/N=C/c1ccc(N2CCOCC2)s1,–,–,–,–,–,–
COc1cc(C(=O)N2CCSCC2)ccc1OC1CCN(C(C)=O)CC1,–,-54.9,–,–,–,–
CCOC(=O)C(=Cc1ccc(OCc2ccc([N+](=O)[O-])cc2)c(OC)c1)C(=O)OCC,77,–,–,–,–,–
CC1(C)Cc2c(sc(NC(=O)c3ccc(C(=O)c4ccccc4)cc3)c2C(N)=O)C(C)(C)N1,–,–,–,–,37,–
CCS(=O)(=O)c1nc(S(=O)(=O)c2ccc(Cl)cc2)c(NCCOC)s1,–,–,–,–,–,–

# High-throughput results deposited in PubChem by several laboratories.
